Assay outcomes from PubChem.
miR122 inh – miR-122 Renilla sensor signal increase in Huh7, primary screen, miR-122 inhibitor project, cell-based, single point, plate reader; Huh7 miR-122 Renilla luciferase sensor, 48 h; neutral wells = 0, positive control = 100; activation (reporter increase), % at 12.5 µM; 340,000 compounds, 0.3% hits; AID 602342, 2012;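 active = mean replicate activation score at least 90 and every replicate individually at or above 90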;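 also: higher luciferase means less miR-122 activity so hits act as miR-122 inhibitors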
Rtt109 Vps75 – inhibitors of C. albicans Rtt109/Vps75 HAT, primary screen, biochemical, ThioGlo CoA-SH fluorescence, plate reader; inhibition, % at 34.9 µM; Histone acetyltransferase RTT109 (Candida albicans (strain SC5314 / ATCC MYA-2876)), …; 330,000 compounds, 0.16% hits; purified Rtt109/Vps75, 4 h; AID 540336, 2011;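 active = inhibition of at least 50% in every replicate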
HIV Env fusion – inhibitors of HIV-1 Env-driven cell-cell fusion, primary screen, HeLa-JRFL effector, CEM21 target cells, luciferase; AID 651610, 2012; inhibition, % at 12.3 µM; 360,000 compounds, 1.1% hits;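 active = mean replicate inhibition score of at least 50 and every replicate individually at or above 50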;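 also: 0% = plate neutral controls and 100% = maraviroc near 300 nM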
dFosB act – activators of delta FosB homodimer, primary screen, biochemical, fluorescence polarization, TAMRA-CDK5 oligo, single point | Protein FosB (Mus musculus), P13346 | purified delta FosB; percent of positive-control signal above neutral wells | activation, % at 25 µM | 340,000 compounds, 0.99% hits | AID 493131, 2011;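 active = mean activation above about 17%, with every replicate also reaching it, limit read from the data, passing the limit was not always enough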
Target sequence (P13346 whole entry, looked up): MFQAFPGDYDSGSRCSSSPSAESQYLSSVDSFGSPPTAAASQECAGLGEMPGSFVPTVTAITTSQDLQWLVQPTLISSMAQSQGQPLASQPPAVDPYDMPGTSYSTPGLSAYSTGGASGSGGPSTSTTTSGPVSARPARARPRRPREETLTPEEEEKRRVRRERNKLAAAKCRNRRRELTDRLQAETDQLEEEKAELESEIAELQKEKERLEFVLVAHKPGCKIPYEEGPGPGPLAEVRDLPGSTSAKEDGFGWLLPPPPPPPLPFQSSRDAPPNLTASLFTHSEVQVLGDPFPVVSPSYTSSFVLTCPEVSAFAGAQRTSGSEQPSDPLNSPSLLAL
GSIS activator – GLuc luminescence reporter in INS-1E cells, primary screen for activators of glucose-dependent secretion of insulin; activation, % at 16.6 µM; AID 743287, 2014; INS-1E GLuc reporter insulin secretion, 2-3 h; 370,000 compounds, 0.61% hits;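 active = lowest replicate activation of at least 40%, so every replicate reaches that level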;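 also: 0% = median of neutral control wells and 100% = median of IBMX positive control wells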
Cneo AK release – Cryptococcus neoformans cell lysis inducers, primary screen, AK release luminescence, single concentration | lysis activity, % at 15 µM | 360,000 compounds, 0.2% hits | C. neoformans lysis, adenylate kinase release luminescence, 4 h; normalised: neutral wells 0, clomiphene wells 100;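 active = mean lysis activity across replicates of at least 80%, whatever share of replicates individually reach that level; inactive = mean lysis activity below 80%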
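Signal: Adenylate kinase release luminescence | Assay system: Log-phase Cryptococcus neoformans yeast cells | Input: Cells at 5 × 10^6 per mL | Buffer or medium: Fresh YPD growth medium | Compound: Single dose | Schedule: Static 4 h at 37 °C with compound, 1 h detection | Controls: Clomiphene | Read-out: Luminescence rise reflecting yeast cell lysis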
Active calls of the source: *; ? = inconclusive; / = not tested or not shown; [ ] = dose if it differs, or a comment. Most compounds without a hit are left out; they make up all but 2.4% or so of the library.

SMILES | miR122 inh | Rtt109 Vps75 | HIV Env fusion | dFosB act | GSIS activator | Cneo AK release
C[C@@H]1CCCCO[C@@H](CN(C)C(=O)NC2CCCCC2)[C@@H](C)CN([C@@H](C)CO)C(=O)c2cc(NC(=O)CCC(F)(F)F)ccc2O1 | 8[16.7 µM] | / | ? | / | -20 | -3
Cc1ccccc1C(=O)NC1CCSC1=O (stereo not given) | -5 | -9 | -5 | -13 | 121* | 1
COc1ccc(/C=C2\CCc3ccccc3C2=O)cc1Cn1cccn1 | 4 | 6 | 65* | -9 | / | 3
CCc1nnc(NC(=O)c2nc(S(=O)(=O)Cc3cccc(C)c3)ncc2Cl)s1 | -19 | 19 | 63* | -4 | 1 | -1
Cc1cc(NC(=O)CN2C(=O)/C(=C/c3cccc(Br)c3)SC2=S)no1 | 1 | -6 | 8 | 19* | 1 | /
N#CCCn1cc(/C=C(\C#N)c2nc3ccccc3s2)c(-c2ccc(F)cc2)n1 | -10 | -7 | -72 | -8 | 50* | -3
C=CCn1c(SCC(=O)Nc2ccc3c(c2)OCO3)nnc1-c1ccccc1OC | 11 | 10 | / | -6 | / | -2
C/C=C/c1ccc([C@@H]2[C@H](CO)N(C(C)=O)C23CN(C(=O)c2cnccn2)C3)cc1 | / | / | / | / | 7 | /
COc1ccc2c3c(n(C)c2c1)[C@H](CO)N(S(C)(=O)=O)CC31CN(C(=O)C2CC2)C1 | / | / | / | / | 33 | /
C[C@H](CO)N1C[C@H](C)[C@@H](CN(C)Cc2ccc(C(F)(F)F)cc2)Oc2c(NC(=O)c3cnccn3)cccc2C1=O | 114*[16.7 µM] | / | 14[16.7 µM] | / | -8 | -1
Clc1ccc(OCCN2CCN(c3ncnc4sccc34)CC2)cc1 | -7 | 5 | 99* | -3 | / | -6
O=C(Nc1ccccc1Cl)c1ccc(COc2ccc3c(c2)CCC3)cc1 | -9 | 6 | -27 | -5 | -6 | 0
Cc1ccc(/C=N/n2c(-c3cccnc3)n[nH]c2=S)s1 | / | -3 | -11 | 0 | 40* | /
CO[C@@H](CN(C)Cc1ccc2c(c1)OCO2)[C@@H](C)CN(C(=O)c1ccccc1)[C@H](C)CO | / | / | / | / | 7 | 96*
C#CCOCCOCCOCCNc1nc(N2CCN(C(=O)CCCCCCCCCCNC(=O)[C@H]([C@@H](C)CC)n3cc(CCCCCN)nn3)CC2)nc(N2CCN(C(=O)CCCCCCCCCCNC(=O)[C@H]([C@@H](C)CC)n3cc(CCCCN=C(N)N)nn3)CC2)n1 | / | 9 | / | -265 | / | -1
CCCN(C)C[C@H]1Oc2cc(C#CCC3CCCC3)ccc2S(=O)(=O)N([C@H](C)CO)C[C@@H]1C | -5[16.7 µM] | / | -2[16.7 µM] | / | / | 2
O=C(NCc1cccnc1)Nc1ccc(Br)cc1Cl | / | 0 | 56* | -9 | 17 | -2
Cc1ccn2c(Nc3ccc4c(c3)OCO4)c(-c3ccccn3)nc2c1 | 23 | 1 | 3 | 21* | / | -3
Cc1ccc(NC(=O)CN2C(=O)N/C(=C/c3ccc(C)s3)C2=O)cc1 | -5 | 0 | -40 | 8 | 99* | 1
CCCNC(=O)N1C[C@@H](C)[C@H](OC)CN(C)C(=O)c2cc(NC(=O)C3CCC3)ccc2OC[C@@H]1C | -3[16.7 µM] | / | / | / | 2 | /
CCS(=O)(=O)Nc1ccc2c(c1)C(=O)N(C)[C@H]1CC[C@H](CC(=O)OC)O[C@@H]1CO2 | / | / | / | / | 26 | /
COC(=O)C1=C(C)N(C)C(=NCc2ccc(OC)cc2)NC1c1ccc(C(F)(F)F)cc1 (stereo not given) | / | / | 55* | / | / | /
COCC#Cc1ccc2c(c1)O[C@@H](CN(C)Cc1ccc(F)cc1)[C@H](C)CN([C@@H](C)CO)S2(=O)=O | -2[16.7 µM] | / | 5[16.7 µM] | / | -3 | -1
CCN(C[C@H]1N[C@@](Cc2ccccc2)(C(=O)OC)[C@H]2C(=O)N(Cc3ccccc3)C(=O)[C@@H]12)C(=O)c1ccc(F)cc1 | -6 | 3 | -115 | -9 | -13 | 2
CCOc1ccc(C(C(=O)NC2CCCC2)N(C(=O)c2snc(C(N)=O)c2N)c2cccc(O)c2)cc1 (stereo not given) | / | -32 | 23 | -11 | -5 | 0
CCc1cc(-c2nnn(-c3cc(C(C)C)ccc3C)c2CC)ccc1-c1cn(CCc2c[nH]c3ccccc23)nn1 | -3 | / | 84* | / | -2 | 2
COC(=O)[C@]12C[C@H](CC(=O)NCCCN3CCCC3=O)C(=O)N(CCC3=CCCCC3)C1=C[C@H](C(C)(C)C)O[C@@H]2C | / | / | 45 | / | / | /
COc1ccc2c3c(n(C)c2c1)[C@H](CO)N(Cc1ccccc1)CC31CN(S(C)(=O)=O)C1 | / | / | / | / | -6 | /
